Results: ChEMBL document CHEMBL3244165, “Improved synthesis and in vitro antiviral activities of 5-cyanouridine and 5-cyano-2'-deoxyuridine” (J Med Chem, 1977)

What was measured:
Human alphaherpesvirus 1 [1] = experiment: Antiviral activity against Herpes simplex virus 1 infected in human skin fibroblasts assessed as inhibition of virus-induced cytopathogenicity; assay type: functional
Human alphaherpesvirus 1 [2] = experiment: Antiviral activity against Herpes simplex virus 1 infected in primary rabbit kidney cells assessed as inhibition of virus-induced cytopathogenicity; assay type: functional
[3] = Dissociation constant, pKa of the compound by spectrophotometric analysis; assay type: physicochemical
Outline: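 Determined spectrophotometrically in Teorell-Stenhagen buffers.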

[4] = test system: Vesicular stomatitis virus; experiment: Antiviral activity against Vesicular stomatitis virus infected in primary rabbit kidney cells assessed as inhibition of virus-induced cytopathogenicity; assay type: functional

O=c1[nH]c(=O)n([C@H]2C[C@H](O)[C@@H](CO)O2)cc1Br [BROXURIDINE] gave an ID50 (Human alphaherpesvirus 1 [1]) of 3.2 ×10⁻⁷ M and an ID50 (Human alphaherpesvirus 1 [2]) of 3.2 ×10⁻⁷ M.
O=c1[nH]c(=O)n([C@H]2C[C@H](O)[C@@H](CO)O2)cc1C(F)(F)F [TRIFLURIDINE] showed an ID50 (Human alphaherpesvirus 1 [1]) of 1.3 ×10⁻⁶ M and an ID50 (Human alphaherpesvirus 1 [2]) of 6.6 ×10⁻⁷ M.
Nc1ncnc2c1ncn2[C@@H]1O[C@H](CO)[C@@H](O)[C@@H]1O [VIDARABINE] gave an ID50 (Human alphaherpesvirus 1 [1]) of 3.7 ×10⁻⁵ M and an ID50 (Human alphaherpesvirus 1 [2]) of 1.5 ×10⁻⁵ M.
For N#Cc1cn([C@H]2C[C@H](O)[C@@H](CO)O2)c(=O)[nH]c1=O, the ID50 (Human alphaherpesvirus 1 [1]) was greater than 7 ×10⁻⁴ M, the ID50 (Human alphaherpesvirus 1 [2]) was 1.6 ×10⁻⁴ M and the pKa [3] was 6.8.
With O=c1[nH]c(=O)n([C@H]2C[C@H](O)[C@@H](CO)O2)cc1I [IDOXURIDINE] the ID50 (Human alphaherpesvirus 1 [1]) was 5.7 ×10⁻⁷ M, the ID50 (Human alphaherpesvirus 1 [2]) was 5.7 ×10⁻⁷ M and the pKa [3] was 8.2.
With N#Cc1cn([C@@H]2O[C@H](CO)[C@@H](O)[C@H]2O)c(=O)[nH]c1=O the ID50 (Human alphaherpesvirus 1 [1]) was greater than 7 ×10⁻⁴ M, the ID50 (Human alphaherpesvirus 1 [2]) was 3.7 ×10⁻⁴ M and the ID50 [4] was greater than 7 ×10⁻⁴ M.
For O=c1[nH]c(=O)n([C@H]2C[C@H](O)[C@@H](CO)O2)cc1F [FLOXURIDINE], the ID50 (Human alphaherpesvirus 1 [1]) was 4 ×10⁻⁷ M and the ID50 (Human alphaherpesvirus 1 [2]) was 1.6 ×10⁻⁷ M.
Work on O=c1[nH]c(=O)n([C@H]2C[C@H](O)[C@@H](CO)O2)cc1Cl [CHLORODEOXYURIDINE] yielded an ID50 (Human alphaherpesvirus 1 [1]) of 7.6 ×10⁻⁷ M and an ID50 (Human alphaherpesvirus 1 [2]) of 7.6 ×10⁻⁷ M.
